Key:
Canis familiaris [1] = test: Mean arterial blood pressure in dog following 1.875 mg/kg i.v. administration.; type: functional, Canis lupus familiaris; conditions: route intravenous
Outline: (§1)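 Anesthetized adult mongrel dogs (sodium pentobarbital 45 mg/kg ip), artificially respired; MAP from cannulated femoral artery, infusion into femoral vein. Dopamine standard (10–15 μg/kg/min, 3 min) checked inotropic responsiveness. Compounds dissolved in DMF, diluted to 10% final in saline; stepwise 3–4 increasing doses, each infused over 5 min after prior peak. CF, MAP, HR expressed as % change from predrug control vs cumulative dose.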

Canis familiaris [2] = test: Heart rate in dog following 1.875 mg/kg i.v. administration.; type: functional, Canis lupus familiaris; conditions: route intravenous; outline: as §1
[3] = target: phosphodiesterase fraction III (Canis familiaris); test: Inhibition of cardiac phosphodiesterase-3 isolated from canine heart.
Canis familiaris [4] = test: Myocardial contractile force (CF) in dog after intravenous dose of 1.875 mg/kg; type: functional, Canis lupus familiaris, Myocardium; outline: as §1
Canis familiaris [5] = test: Effective dose required to increase the myocardial contractile force (CF) 50% above base line when administered intravenously.; type: functional; conditions: Canis lupus familiaris, Myocardium, iv
Outline: (§2)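 Dopamine standard (10–15 μg/kg/min, 3 min) checked inotropic responsiveness. Compounds dissolved in DMF, diluted to 10% final in saline; stepwise 3–4 increasing doses, each infused over 5 min after prior peak. CF, MAP, HR expressed as % change from predrug control vs cumulative dose.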

Canis familiaris [6] = test: Heart rate (HR) in dog after intravenous dose of 0.470 mg/kg; type: functional, Canis lupus familiaris; conditions: dose 0.47 mg/kg; outline: as §1
Canis familiaris [7] = test: Mean arterial blood pressure (MAP) in dog after intravenous dose of 0.470 mg/kg; type: functional, Canis lupus familiaris; parameters: unit: % change from predrug control; conditions: dose 0.47 mg/kg; outline: as §1
Canis familiaris [8] = test: Mean arterial blood pressure (MAP) in dog after intravenous dose of 0.075 mg/kg; type: functional, Canis lupus familiaris; outline: as §2
Canis familiaris [9] = test: Heart rate (HR) in dog after intravenous dose of 0.075 mg/kg; type: functional, Canis lupus familiaris; outline: as §2
Canis familiaris [10] = test: Myocardial contractile force (CF) in dog after intravenous dose of 0.075 mg/kg; type: functional, Canis lupus familiaris, Myocardium; outline: as §2
Canis familiaris [11] = test: Myocardial contractile force (CF) in dog after intravenous dose of 0.470 mg/kg; type: functional, Canis lupus familiaris, Myocardium; conditions: dose 0.47 mg/kg; outline: as §1
[12] = Index of contractility was determined as the ratio of % of dP/dtmax in conscious dog after (po) administration of 0.30 mg/kg; type: functional; conditions: dose 0.3 mg/kg
Outline: (§3)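 Conscious dogs, instrumented earlier with an LV Konigsberg pressure transducer through a left thoracotomy, with ≥1 week recovery and trained to lie quietly. LV dP/dtmax derived as the contractility index; baseline MAP, HR, dP/dtmax taken first. Compound suspended in 0.1% methylcellulose (10 mL) and given by gavage through a gastric tube. Response recorded as % change, also at 8 h.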

[13] = Index of contractility was determined as the ratio of % of dP/dtmax in conscious dog after (po) administration of a dose of 0.01 mg/kg; type: functional; outline: as §3
Canis familiaris [14] = test: Percent change in activity 8 hr after peroral administration in conscious dog at 0.10 mg/kg; type: functional, Canis lupus familiaris; conditions: dose 0.1 mg/kg; route oral; outline: as §3
[15] = Index of contractility was determined as the ratio of % of dP/dtmax in conscious dog after (po) administration of 0.10 mg/kg; type: functional; conditions: dose 0.1 mg/kg; outline: as §3
Canis familiaris [16] = test: Percent change in activity 8 hr after peroral administration in conscious dog at 0.30 mg/kg; type: functional, Canis lupus familiaris; conditions: dose 0.3 mg/kg; route oral; outline: as §3
Canis familiaris [17] = test: Heart rate (HR) in dog after intravenous dose of 0.100 mg/kg; type: functional, Canis lupus familiaris; conditions: dose 0.1 mg/kg; outline: as §1
Canis familiaris [18] = test: Myocardial contractile force (CF) in dog after intravenous dose of 0.100 mg/kg; type: functional, Canis lupus familiaris, Myocardium; conditions: dose 0.1 mg/kg; outline: as §1
Canis familiaris [19] = test: Mean arterial blood pressure (MAP) in dog after intravenous dose of 0.100 mg/kg; type: functional, Canis lupus familiaris; conditions: dose 0.1 mg/kg; outline: as §1
Canis familiaris [20] = test: Mean arterial blood pressure (MAP) in dog after intravenous dose of 0.188 mg/kg; type: functional, Canis lupus familiaris; outline: as §1
Canis familiaris [21] = test: Heart rate (HR) in dog after intravenous dose of 0.188 mg/kg; type: functional, Canis lupus familiaris; outline: as §1
Canis familiaris [22] = test: Myocardial contractile force (CF) in dog after intravenous dose of 0.188 mg/kg; type: functional, Canis lupus familiaris, Myocardium; outline: as §1
Canis familiaris [23] = test: Heart rate (HR) in dog after intravenous dose of 0.010 mg/kg; type: functional, Canis lupus familiaris; conditions: dose 0.075 mg/kg, in the assay text read “0.075 mg/kg” for “0.010 mg/kg”; outline: as §1
Canis familiaris [24] = organism: Canis familiaris; test: Inotropic and enzyme inhibition effect on heart rate (HR); type: functional, Canis lupus familiaris
Canis familiaris [25] = test: Intravenous dose required to increase contractile force (inotropic effect) by 50%; type: functional; conditions: Canis lupus familiaris; outline: as §1

| IC50 [3] [µM] | Compound | Activity (Canis familiaris [1]) | Activity (Canis familiaris [2]) | Activity (Canis familiaris [4]) | ED50 (Canis familiaris [5]) [mg/kg] | other results |
| --- | --- | --- | --- | --- | --- | --- |
| 28 | Cc1cc2c(c(C3=NNC(=O)CC3C)c1)OCC(=O)N2 (centres undefined) | -15 | 8 | 51 | 1.8 |  |
| 31 | Cc1cc2c(c(C3=NNC(=O)CC3)c1)OCC(=O)N2 | -12 | 2 | 32 | > 1.88 |  |
| 18 | CN1C(=O)COc2ccc(C3=NNC(=O)CC3)cc21 |  |  |  | 0.279 | Activity (Canis familiaris [6]): 13; Activity (Canis familiaris [7]): -4 |
| 630 | O=C1CCC(c2ccc3c(c2)NC(=O)CO3)=NN1 |  | 9 |  | 0.7 |  |
| 9.5 | CS(=O)(=O)N1CCOc2ccc(C3=NNC(=O)CC3)cc21 | -14 | 24 | 76 | 1.33 |  |
| 7.5 | Cc1cc(C2=NNC(=O)CC2C)c2c(c1)N(C)C(=O)CO2 (centres undefined) | -17 | 19 | 98 | 0.75 |  |
| 6 | CC1CC(=O)NN=C1c1ccc2c(c1)OC(C)(C)C(=O)N2C (centres undefined) |  |  |  | 0.0217 | Activity (Canis familiaris [8]): -14; Activity (Canis familiaris [9]): 19; Activity (Canis familiaris [10]): 85 |
| 4 | CC1CC(=O)NN=C1c1ccc2c(c1)N(S(C)(=O)=O)CCO2 (centres undefined) |  |  |  | 0.148 | Activity (Canis familiaris [6]): 17; Activity (Canis familiaris [11]): 99; Activity (Canis familiaris [7]): -1 |
| 0.3 | CC1CC(=O)NN=C1c1ccc2c(c1)OCC(=O)N2 (centres undefined) [BEMORADAN] |  |  |  | 0.0054 | Ratio [12]: 130%; Activity (Canis familiaris [8]): -21; Ratio [13]: 43%; Change (Canis familiaris [14]): 31%; Activity (Canis familiaris [9]): 25; Activity (Canis familiaris [10]): 127; Ratio [15]: 85%; Change (Canis familiaris [16]): 65% |
|  | C=CCN1N=C(c2ccc3c(c2)N(S(C)(=O)=O)CCO3)CCC1=O | 4 | 10 | 37 | > 1.88 |  |
|  | Cc1[nH]c(=O)c(C#N)cc1-c1ccncc1 [MILRINONE] |  |  |  | 0.022 | Activity (Canis familiaris [17]): 15; Activity (Canis familiaris [18]): 105; Activity (Canis familiaris [19]): -13 |
| 30 | CC(=O)N1CCOc2ccc(C3=NNC(=O)CC3C)cc21 (centres undefined) |  |  |  | 0.056 | Activity (Canis familiaris [6]): 35; Activity (Canis familiaris [11]): 135; Activity (Canis familiaris [7]): -31 |
|  | O=C1CCC(c2ccc(-n3ccnc3)cc2)=NN1 [IMAZODAN] |  |  |  | 0.0822 | Activity (Canis familiaris [20]): -4; Activity (Canis familiaris [21]): 8; Activity (Canis familiaris [22]): 77 |
| 8 | CC1CC(=O)NN=C1c1ccc2c(c1)N(C1CCCC1)C(=O)C(C)O2 (centres undefined) | -5 | 7 | 36 | > 1.88 |  |
| 5 | CC1CC(=O)NN=C1c1ccc2c(c1)N(C(C)C)C(=O)C(C)O2 (centres undefined) | -16 | 8 | 83 | 0.47 |  |
| 2 | CC1CC(=O)NN=C1c1ccc2c(c1)NC(=O)CO2 (centres undefined) |  |  |  | 0.077 | Activity (Canis familiaris [6]): 26; Activity (Canis familiaris [7]): -14 |

| IC50 [3] [µM] | Compound | Activity (Canis familiaris [1]) | Activity (Canis familiaris [2]) | Activity (Canis familiaris [4]) | ED50 (Canis familiaris [5]) [mg/kg] | other results |
| --- | --- | --- | --- | --- | --- | --- |
| 23 | CC1(C)Oc2ccc(C3=NNC(=O)CC3)cc2NC1=O | -6 | 14 | 113 | 0.65 |  |
| 50 | CCCCCN1N=C(c2ccc3c(c2)N(S(C)(=O)=O)CCO3)CCC1=O | -6 | -2 | 22 | > 1.88 |  |
| 100 | CN1N=C(c2ccc3c(c2)N(S(C)(=O)=O)CCO3)CCC1=O | 0 | 12 | 26 | > 1.88 |  |
| 4 | CC1CC(=O)NN=C1c1ccc2c(c1)OC(C)(C)C(=O)N2 (centres undefined) |  |  |  | 0.0162 | Activity (Canis familiaris [8]): -28; Activity (Canis familiaris [9]): 16; Activity (Canis familiaris [10]): 82 |
| 14 | CC1Oc2ccc(C3=NNC(=O)CC3)cc2NC1=O (centres undefined) |  | 24 |  | 0.49 |  |
| 7 | CC1(C)C(=O)Nc2ccc(C3=NNC(=O)CC3)cc21 [INDOLIDAN] |  |  |  | 0.0084 | Activity (Canis familiaris [8]): -27; Activity (Canis familiaris [23]): 32; Activity (Canis familiaris [10]): 110 |
| 200 | CS(=O)(=O)N1CCOc2ccc(C3=NN(c4ccccc4)C(=O)CC3)cc21 | 9 | 6 | 30 | > 1.88 |  |
| 6 | CC1CC(=O)NN=C1c1ccc2c(c1)NCCO2 (centres undefined) |  |  |  | 0.056 | Activity (Canis familiaris [6]): 44; Activity (Canis familiaris [11]): 149; Activity (Canis familiaris [7]): -11 |
| 6 | CC1CC(=O)NN=C1c1ccc2c(c1)N(C)C(=O)C(C)O2 (centres undefined) |  |  |  | 0.068 | Activity (Canis familiaris [6]): 36; Activity (Canis familiaris [7]): -15 |
| 4 | CC1CC(=O)NN=C1c1ccc2c(c1)OC(C)C(=O)N2 (centres undefined) |  |  |  | 0.0054 | Activity (Canis familiaris [8]): -17; Activity (Canis familiaris [9]): 23; Activity (Canis familiaris [10]): 154 |
| 100 | CC(=O)N1CCOc2ccc(C3=NNC(=O)CC3)cc21 | -14 | 20 | 121 | 0.37 |  |
| 50 | O=C1CCC(c2ccc3c(c2)NCCO3)=NN1 | -17 | 15 | 105 | 0.62 |  |
| 20 | Cc1cc2c(cc1C1=NNC(=O)CC1C)NC(=O)CO2 (centres undefined) |  |  |  | 0.137 | Activity (Canis familiaris [6]): 20; Activity (Canis familiaris [7]): -4 |
| 26 | Cc1cc(C2=NNC(=O)CC2)c2c(c1)N(C)C(=O)CO2 |  |  |  | 0.258 | Activity (Canis familiaris [24]): 9; Activity (Canis familiaris [11]): 73; Activity (Canis familiaris [7]): 1 |
| 5 | CC1CC(=O)NN=C1c1ccc2c(c1)NC(=O)C(C)O2 (centres undefined) |  |  |  | 0.07 | Activity (Canis familiaris [6]): 18; Activity (Canis familiaris [11]): 157; Activity (Canis familiaris [7]): -10 |
| 36 | CN1C(=O)C(C)(C)Oc2ccc(C3=NNC(=O)CC3)cc21 | -12 | 8 | 125 |  | ED50 (Canis familiaris [25]): 0.8 mg/kg |
